According to ChEMBL document CHEMBL1147268, “New triterpene glycosides from the stems of Anomospermum grandifolium” (2003):
≈ marks a conversion by molar mass, not a printed value. Calls of active or inactive are those of the source. No cut-off for these calls is given here.

Columns and labels:
Staphylococcus aureus [1] = test: Antibacterial activity against Staphylococcus aureus ATCC 25923 at 120 ug/mL after 18 hrs by broth microdilution method; assay type: functional, organism-based
Procedure, shortened: (§1)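 Broth microdilution in Mueller Hinton broth in 96-well plates, run in duplicate following NCCLS guidance. Pure compounds were tested at dilution intervals up to a top concentration of 120 or 250 µg/mL. Plates were incubated 18 h at 37 °C and read from below with a reflective viewer. DMSO served as blank control and ampicillin as positive control.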

Enterococcus faecalis [2] = test: Antibacterial activity against Enterococcus faecalis ATCC 29212 at 120 ug/mL after 18 hrs by broth microdilution method; assay type: functional, organism-based; procedure, shortened: as §1
Pseudomonas aeruginosa [3] = test: Antibacterial activity against Pseudomonas aeruginosa ATCC 27853 at 120 ug/mL after 18 hrs by broth microdilution method; assay type: functional, organism-based; procedure, shortened: as §1
Escherichia coli [4] = test: Antibacterial activity against Escherichia coli ATCC 25922 at 120 ug/mL after 18 hrs by broth microdilution method; assay type: functional, organism-based; procedure, shortened: as §1
Pseudomonas aeruginosa [5] = test: Antibacterial activity against Pseudomonas aeruginosa ATCC 27853 at 250 ug/mL after 18 hrs by broth microdilution method; assay type: functional, organism-based; procedure, shortened: as §1
Enterococcus faecalis [6] = test: Antibacterial activity against Enterococcus faecalis ATCC 29212 at 250 ug/mL after 18 hrs by broth microdilution method; assay type: functional, organism-based; procedure, shortened: as §1
Staphylococcus aureus [7] = test: Antibacterial activity against Staphylococcus aureus ATCC 25923 at 250 ug/mL after 18 hrs by broth microdilution method; assay type: functional, organism-based; procedure, shortened: as §1
Candida albicans = test: Antifungal activity against Candida albicans ATCC 3153 after 18 hrs by broth microdilution method; assay type: functional; conditions: ATCC 3153, 18 h
Procedure, shortened: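 Candida albicans ATCC 3153 was tested by broth microdilution in Sabouraud broth in 96-well plates, in duplicate, per NCCLS. Pure compounds were tested at varied dilution intervals. Plates were incubated 18 h at 37 °C and read from below with a reflective viewer. MIC was taken from the growth end point. DMSO served as blank control and ketoconazole as positive control.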

Escherichia coli [8] = test: Antibacterial activity against Escherichia coli ATCC 25922 at 250 ug/mL after 18 hrs by broth microdilution method; assay type: functional, organism-based; procedure, shortened: as §1

Row | Compound | Activity (Staphylococcus aureus [1]) | Activity (Enterococcus faecalis [2]) | Activity (Pseudomonas aeruginosa [3]) | Activity (Escherichia coli [4]) | Activity (Pseudomonas aeruginosa [5]) | Activity (Enterococcus faecalis [6]) | Activity (Staphylococcus aureus [7]) | MIC (Candida albicans) | Activity (Escherichia coli [8])
1 | CC(C)=C[C@H]1C[C@](C)(O)[C@@H]2[C@H]3CC[C@@H]4[C@@]5(C)CC[C@H](O[C@@H]6OC[C@H](O)[C@H](O[C@@H]7O[C@H](CO)[C@@H](O)[C@H](O)[C@H]7O)[C@H]6O[C@@H]6O[C@@H](CO)[C@H](O)[C@H]6O)C(C)(C)[C@@H]5CC[C@@]4(C)[C@@]34CO[C@@]2(C4)O1 | inactive | inactive | inactive | inactive | – | – | – | – | –
2 | CC(C)=C[C@H]1C[C@](C)(O)[C@@H]2[C@H]3CC[C@@H]4[C@@]5(C)CC[C@H](O[C@@H]6OC[C@H](O)[C@H](O[C@@H]7O[C@H](CO[C@@H]8O[C@H](CO)[C@@H](O)[C@H](O)[C@H]8O)[C@@H](O)[C@H](O)[C@H]7O)[C@H]6O[C@@H]6O[C@@H](CO)[C@H](O)[C@H]6O)C(C)(C)[C@@H]5CC[C@@]4(C)[C@@]34CO[C@@]2(C4)O1 | – | – | – | – | inactive | inactive | inactive | 250 µg/mL (≈ 236 µM) | inactive
3 | CC(=O)N1CCN(c2ccc(OCC3COC(Cn4ccnc4)(c4ccc(Cl)cc4Cl)O3)cc2)CC1 (stereo not given) [KETOCONAZOLE] | – | – | – | – | – | – | – | 0.1 µg/mL (≈ 0.188 µM) | –
